Measurements of several laboratories.
Protocols differ between the studies behind these lines.
Target: Fibroblast growth factor receptor 1 (FGFR1, Homo sapiens, UniProt P11362)

With `CN(c1ncccc1CNc1nc(Nc2ccc3c(c2)CC(=O)N3)ncc1C(F)(F)F)S(C)(=O)=O` the inhibition was 80.1% (enzyme activity, inhibitor; 1 µM).
`C=CC(=O)Nc1cccc(-n2nc3c(=O)[nH]nc(N)c3c2-c2oc3ccc(C)cc3c2C)c1` gave an inhibition of 10.6% (enzyme activity, inhibitor, ELISA; 10 nM).
`COc1cc(/C=C/C(=O)c2ccc(NC3=C(Cl)C(=O)c4ccccc4C3=O)cc2)cc(OC)c1OC` has an inhibition of over 70% (enzyme activity, inhibitor, ADP detection; 1 µM).
For `Cc1cc(NC(=O)c2cccc(S(F)(F)(F)(F)F)c2)cc(-n2ccn3nc(-c4cccnc4)cc23)c1`, the remaining binding was 100% (cell-free assay, competition with immobilised ligand; 1 µM).
For `CCOc1cc(-c2nncn2C)ccc1Nc1ncc2cc(C)nc(NCC(C)(C)C)c2n1`, the inhibition was under 15% (enzyme activity, inhibitor, FRET; 1 µM).
`Cc1noc([C@H]2C[C@@H](c3ccc(C(F)(F)F)cc3)CN(C(=O)N3CCS(=O)(=O)C3)C2)n1` gave a remaining binding of 100% (cell-free assay, competition with immobilised ligand; 1 µM).
With `C[S+]([O-])c1ccc(-c2nc(-c3ccncc3)c(-c3ccc(F)cc3)[nH]2)cc1` (stereo not drawn) the remaining signal was 90.7% (cell-free assay; 0.5 µM).
The activity vs control of `COc1cc(/C=C/C(=O)CC(=O)/C=C/c2ccc(O)c(OC)c2)ccc1O` is reported as 102% (enzyme activity, inhibitor; 1 µM).
For `CS(=O)(=O)c1cc(C2(NC(=O)c3cncc4c3cnn4-c3ccc(F)cc3)CC2)ccn1`, the remaining binding was 95% (cell-free assay, competition with immobilised ligand; 1 µM).
With `O=C1Nc2ccc(Cl)cc2C1=Cc1cc(Cl)c(O)c(Cl)c1` the remaining signal was 90.8% (cell-free assay; 0.5 µM).
With `COc1cc2nccc(Oc3ccc(NC(=O)c4c5n(n(-c6ccc(F)cc6)c4=O)CCCC5)cc3)c2cc1OC` the inhibition was -7% (enzyme activity, inhibitor; 0.1 µM).
For `Cn1nc(C(F)(F)F)cc1-c1cnc(N2CCc3cc(S(=O)(=O)Nc4c(F)cc(Cl)cc4F)cc(N4CCCC4=O)c32)nc1`, the remaining binding was 99% (cell-free assay, competition with immobilised ligand; 1 µM).
`CNC(=O)c1cc(Oc2ccc(NC(=O)Nc3ccc(Cl)c(C(F)(F)F)c3)cc2)ccn1` gave an inhibition of 69% (enzyme activity, inhibitor; 0.3 µM).
For `Nc1ncnc2occ(-c3ccc(NC(=O)Nc4cc(C(F)(F)F)ccc4F)cc3)c12`, the remaining signal was 0.15% (cell-free assay; 20 µM).
With `CC(=O)N1CCC(c2ccc(C(=O)NC3=NCCN3)cc2C(F)(F)F)CC1` the remaining binding was 100% (cell-free assay, competition with immobilised ligand; 1 µM).
`Clc1ccc(Nc2nnc(Cc3ccncc3)c3ccccc23)cc1` has a remaining signal of 97.2% (cell-free assay; 0.5 µM).
`Cc1c[nH]c2nccc(Oc3c(F)cc(Nc4cc(Cl)nc(N)n4)cc3F)c12` has a remaining binding of 100% (cell-free assay, competition with immobilised ligand; 0.1 µM).
`N#CCCc1ccc2c(c1)-c1[nH]c3ccc([N+](=O)[O-])cc3c1CC(=O)N2` gave a remaining signal of 91.9% (cell-free assay; 0.5 µM).
